Source: publication PMC7191207 (Heliyon, 2020)
Read-outs that look alike come from different tables or passages of the source.

How the values were obtained:
[1] = Stability tests of QC samples in pooled human plasma; format: physicochemical; conditions: for degradation of QC samples: QC low, medium and high
In short: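 QC samples (12, 120, 900 ng/mL) spiked into pooled human plasma in triplicate, then held at bench top, in the autosampler, or 1 month at -80 °C. Extraction: diethyl ether liquid-liquid, dried under nitrogen at 37 °C, reconstituted in mobile phase. Analysis: C18 LC-MS/MS with positive ESI MRM (438.3/357.2) against a 1/x2-weighted calibration (5–1000 ng/mL). Accuracy = measured/nominal × 100%.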

[2] = format: in vivo, human; conditions: oral 800 mg daily
In short: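 Plasma from patients on oral 800 mg daily for at least one week, excluding combined TKI therapy; blood centrifuged at 3000 rpm, plasma stored at -20 °C. Free fraction by rapid equilibrium dialysis (8000 Da cut-off) against PBS at 37 °C, 250 rpm, 6 h, in technical duplicates. Quantified by C18 HPLC with positive-ESI MRM, erlotinib internal standard, calibration 5–1000 ng/mL.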

[3] = Calculated hepatic extraction ratio; conditions: low (<0.3)
renal cancer patients = renal cancer patients in clinical trials, up; cited from earlier work
albumin = conditions: mainly bound to albumin; cited from earlier work

Compound: Cc1ccc(Nc2nccc(N(C)c3ccc4c(C)n(C)nc4c3)n2)cc1S(N)(=O)=O [pazopanib, Pazopanib]
- degradation of QC samples ([1]; 1 month of storage at -80 °C): No significant degradation
- Stability, Accuracy (%) from nominal concentration ([1]; Autosampler: extracted samples stored for 14 h at room temperature, 12 ppb): 96.45%
- Stability, Accuracy (%) from nominal concentration ([1]; Autosampler: extracted samples stored for 14 h at room temperature, 120 ppb): 96.56%
- Stability, Accuracy (%) from nominal concentration ([1]; Autosampler: extracted samples stored for 14 h at room temperature, 900 ppb): 96.02%
- Stability, Accuracy (%) from nominal concentration ([1]; Bench Top: plasma samples stored at room temperature for 8h, 12 ppb): 113.11%
- Stability, Accuracy (%) from nominal concentration ([1]; Bench Top: plasma samples stored at room temperature for 8h, 120 ppb): 93.21%
- Stability, Accuracy (%) from nominal concentration ([1]; Bench Top: plasma samples stored at room temperature for 8h, 900 ppb): 97.02%
- Stability, Accuracy (%) from nominal concentration ([1]; Freeze Thaw: three freeze thaw cycles, 12 ppb): 93.79%
- Stability, Accuracy (%) from nominal concentration ([1]; Freeze Thaw: three freeze thaw cycles, 120 ppb): 93.50%
- Stability, Accuracy (%) from nominal concentration ([1]; Freeze Thaw: three freeze thaw cycles, 900 ppb): 100.49%
- Stability, Accuracy (%) from nominal concentration ([1]; Long Term: stored at -80 °C for 1 month, 12 ppb): 100.58%
- Stability, Accuracy (%) from nominal concentration ([1]; Long Term: stored at -80 °C for 1 month, 120 ppb): 113.89%
- Stability, Accuracy (%) from nominal concentration ([1]; Long Term: stored at -80 °C for 1 month, 900 ppb): 114.23%
- degradation of QC samples ([1]; auto sampler conditions): No significant degradation
- degradation of QC samples ([1]; bench top conditions): No significant degradation
- degradation of QC samples ([1]; three freeze-thaw cycles): did not result in significant degradation
- free drug concentration ([2]; 17 patients' plasma samples, mean ± standard deviation): 5.84 ± 3.02 ng/mL
- Plasma free drug concentration (Median ± Interquartile range) ([2]; patients with low albumin level (<40 g/L) (n = 7)): 6.49 ± 3.65 ng/mL
- Plasma free drug concentration (Median ± Interquartile range) ([2]; patients with normal albumin level (n = 8)): 4.88 ± 2.71 ng/mL
- Plasma free drug concentration (Median ± Interquartile range) ([2]; patients with very low albumin level (<30 g/L) (n = 2)): 3.44 ± 1.32 ng/mL
- calculated hepatic extraction ratio [3]: 0.00346
- proportion of patients with increases in serum transaminases and bilirubin (renal cancer patients): 40–50%
- plasma protein binding (albumin): > 99.9%
